Experiments:
Type in all cases: cell-based, Escherichia coli
[1] = test system: WT carrying pCC:nrdAByfaE; assay: Time-kill assay, WT carrying pCC:nrdAByfaE; conditions: 50 μM HU, 5 h, MHB-I
E. coli = assay: MIC of chloramphenicol and nalidixic acid in AB medium; conditions: printed as the concentration equal to 10×MIC
Strain SMR14350 = assay: In vivo double-stranded DNA break visualization; conditions: ciprofloxacin 0.0125 mg/L, 4 h, AB medium, mean±SD of three determinations
Summary of the method: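 E. coli Gam-GFP reporter strain SMR14350 grown exponentially at 37°C in AB minimal medium (10 mg/L thiamine, 0.2% glucose, 0.5% casamino acids), diluted to OD450 0.05. PNA-peptide test compound (8 μM) or ciprofloxacin (0.0125 mg/L) added with anhydrotetracycline (10 mg/L) to induce Gam-GFP, for 4 h. Foci scored by fluorescence microscopy in three independent experiments (2553–3860 cells per condition).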

WT E. coli cells = assay: Macromolecular synthesis; conditions: nalidixic acid 40 mg/L (10×MIC), AB medium without casamino acids, single experiment
MG1655 = assay: MIC determination by broth microdilution; conditions: MG1655, non-cation-adjusted Mueller-Hinton broth (MHB-I), low-binding plastic, 37°C, 18 h, turbidity OD595
NrdA protein = assay: Western-blot analysis of NrdA protein level; conditions: 8 μM PNA-peptide, 3 h, AB medium, WT cells, band intensity relative to WT

NC(=O)NO [HU, hydroxyurea]
reduction in cfu/mL, HU alone [1]: < 1 log

O=C(N[C@H](CO)[C@H](O)c1ccc([N+](=O)[O-])cc1)C(Cl)Cl [chloramphenicol]
10×MIC (E. coli): 80 µg/mL

O=C(O)c1cn(C2CC2)c2cc(N3CCNCC3)c(F)cc2c1=O [ciprofloxacin]
percentage of cells with Gam-GFP foci (Strain SMR14350): 51.9 ± 6.9%

CCn1cc(C(=O)O)c(=O)c2ccc(C)nc21 [nalidixic acid]
DNA synthesis (DNA replication) (WT E. coli cells): faster cessation of DNA replication | 10×MIC (E. coli): 40 µg/mL

H-(KFF)3K-eg1-ATTGAT TGC G -NH2 [PNA5866]
MIC (MG1655): 16 µM | decrease of cellular NrdA protein level (NrdA protein): did not inhibit NrdA protein levels

— article PMC8521395 (Journal of Antimicrobial Chemotherapy, 2021)
